Experimental data reported in ChEMBL document CHEMBL2034980, “N⁴-Phenyl-substituted 2-acetylpyridine thiosemicarbazones: cytotoxicity against human tumor cells, structure-activity relationship studies and investigation on the mechanism of action” (Bioorg Med Chem, 2012).

Key:
MCF7 = assay: Cytotoxicity against human MCF7 cells after 48 hrs by MTT assay; assay type: functional, cell-based; details: MCF7, 48 h, read-out: pIC50 (converted)
Outline: (§1)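 MTT assay. Cells were grown in DMEM with 10% FBS and penicillin/streptomycin at 37 °C under 5% CO2, seeded at 1–2×10^3 cells/well and treated 12 h later with 1×10^-12 to 1×10^-5 M ([…] from DMSO stock, final DMSO <0.5%) for 48 h. MTT was added at 0.5 mg mL⁻¹, formazan dissolved in DMSO and read at 570 nm. IC50 is the concentration giving 50% cytotoxicity. Quadruplicates, ≥3 independent experiments.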

[1] = Cytotoxicity against human U87 cells expressing wild-type p53 after 48 hrs by MTT assay; assay type: functional, cell-based, U-87MG ATCC; details: U-87 MG, read-out: pIC50 (converted); outline: as §1
T98G = assay: Cytotoxicity against human T98G cells expressing mutant p53 after 48 hrs by MTT assay; assay type: functional, cell-based; details: read-out: pIC50 (converted); outline: as §1

## C/C(=N\NC(=S)Nc1ccc(Cl)cc1)c1ccccn1
MCF7
  IC50: 8.49 nM
[1]
  IC50: 1.7 nM
T98G
  IC50: 5.9 nM

## C/C(=N\NC(=S)Nc1ccccc1Cl)c1ccccn1
MCF7
  IC50: 0.16 nM
[1]
  IC50: 2.6 nM
T98G
  IC50: 1.1 nM

## C/C(=N\NC(=S)Nc1cccc(Cl)c1)c1ccccn1
MCF7
  IC50: 24 nM
[1]
  IC50: 31 nM
T98G
  IC50: 1 nM

## C/C(=N\NC(=S)Nc1ccccc1[N+](=O)[O-])c1ccccn1
MCF7
  IC50: 5.7 nM
[1]
  IC50: 4.3 nM
T98G
  IC50: 6.61 nM

## C/C(=N\NC(=S)Nc1ccccc1F)c1ccccn1
MCF7
  IC50: 0.39 nM
[1]
  IC50: 5 nM
T98G
  IC50: 3.1 nM

## C/C(=N/NC(=S)Nc1ccccc1Cl)c1ccccn1
MCF7
  IC50: 0.16 nM
[1]
  IC50: 2.6 nM
T98G
  IC50: 1.1 nM

## C/C(=N/NC(=S)Nc1cccc(Cl)c1)c1ccccn1
MCF7
  IC50: 24 nM
[1]
  IC50: 31 nM
T98G
  IC50: 1 nM

## C/C(=N\NC(=S)Nc1cccc(I)c1)c1ccccn1
MCF7
  IC50: 45 nM
[1]
  IC50: 83.9 nM
T98G
  IC50: 61 nM

## C/C(=N\NC(=S)Nc1ccc(I)cc1)c1ccccn1
MCF7
  IC50: 6.61 nM
[1]
  IC50: 59 nM
T98G
  IC50: 64 nM

## C/C(=N\NC(=S)Nc1cccc(F)c1)c1ccccn1
MCF7
  IC50: 8.99 nM
[1]
  IC50: 18 nM
T98G
  IC50: 12 nM

## C/C(=N\NC(=S)Nc1ccc(F)cc1)c1ccccn1
MCF7
  IC50: 1.2 nM
[1]
  IC50: 10 nM
T98G
  IC50: 17 nM

## C/C(=N\NC(=S)Nc1ccccc1I)c1ccccn1
MCF7
  IC50: 4.1 nM
[1]
  IC50: 6.1 nM
T98G
  IC50: 8.09 nM

## C/C(=N\NC(=S)Nc1cccc([N+](=O)[O-])c1)c1ccccn1
MCF7
  IC50: 38 nM
[1]
  IC50: 69 nM
T98G
  IC50: 140 nM

## C/C(=N\NC(=S)Nc1ccc([N+](=O)[O-])cc1)c1ccccn1
MCF7
  IC50: 52 nM
[1]
  IC50: 160 nM
T98G
  IC50: 140 nM

## C/C(=N/NC(=S)Nc1ccccc1)c1ccccn1
MCF7
  IC50: 0.18 nM
[1]
  IC50: 1.4 nM
T98G
  IC50: 6.81 nM
